pIC50: −log10 of the molar value.
Tests used:
[1] = Cytotoxicity against human A549 cells assessed as reduction in cell viability incubated for 72 hrs by SRB assay; assay type: functional, cell-based; conditions: A549, 72 h
Outline: (§1)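 Cytotoxicity was tested against the HL-60 human leukemia and A-549 human lung adenocarcinoma lines, with adriamycin as the positive control. Potency was expressed as IC50.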

[2] = Cytotoxicity against human HL60 cells assessed as reduction in cell viability after 72 hrs by MTT assay; assay type: functional, cell-based; conditions: HL-60, 72 h; outline: as §1
[3] = target: T1, Tyrosine-protein phosphatase non-receptor type 1 (Homo sapiens, UniProt P18031); test: Inhibition of PTP1B (unknown origin) using pNPP as substrate after 3 mins by colorimetric analysis
T1 sequence (P18031 whole entry): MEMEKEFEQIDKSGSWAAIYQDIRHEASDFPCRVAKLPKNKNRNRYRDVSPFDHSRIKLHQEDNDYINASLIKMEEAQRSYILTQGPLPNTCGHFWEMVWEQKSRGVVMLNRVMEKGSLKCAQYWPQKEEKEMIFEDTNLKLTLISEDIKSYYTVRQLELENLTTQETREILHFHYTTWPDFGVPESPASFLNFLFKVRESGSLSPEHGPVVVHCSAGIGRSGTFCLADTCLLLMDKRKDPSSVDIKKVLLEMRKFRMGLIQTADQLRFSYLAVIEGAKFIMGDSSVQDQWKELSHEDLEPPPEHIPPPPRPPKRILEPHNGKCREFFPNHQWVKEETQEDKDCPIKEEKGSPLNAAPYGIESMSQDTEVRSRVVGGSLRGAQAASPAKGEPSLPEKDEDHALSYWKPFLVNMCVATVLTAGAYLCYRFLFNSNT

Structure (SMILES)	pIC50 [3]	pIC50 [1]	pIC50 [2]
CC(=O)CC[C@@H]1[C@H]([C@H]2C(=O)CC[C@]2(C)[C@H](CC(C)C)c2c(O)c(C=O)c(O)c(C=O)c2O)C1(C)C		< 5.00	< 5.00
CC(C)CC(c1c(O)c(C=O)c(O)c(C=O)c1O)[C@@]1(C)CC[C@H]2C1=C[C@H](C(C)(C)O)CC[C@H]2C (some centres not stated)		< 5.00	< 5.00
CC(C)C[C@@H](c1c(O)c(C=O)c(O)c(C=O)c1O)[C@@H]1CC[C@@](C)(O)[C@@H]2[C@@H]3[C@H](CC[C@]21C)C3(C)C		< 5.00	< 5.00
CC(C)C[C@@H](c1c(O)c(C=O)c(O)c(C=O)c1O)[C@@]1(C)CC[C@@H]2[C@@H]1[C@H]1[C@@H](CC[C@@]2(C)O)C1(C)C [MACROCARPAL A]		< 5.00	< 5.00
CC(C)CC(c1c(O)c(C=O)c(O)c(C=O)c1O)C1CC[C@@H](C)C2=C[C@H](C(C)(C)O)CC[C@]21C (some centres not stated)		< 5.00	< 5.00
C=C1CC[C@@H]2[C@H]([C@H]3[C@H]1CC[C@]3(C)[C@@H](CC(C)C)c1c(O)c(C=O)c(O)c(C=O)c1O)C2(C)C [MACROCARPAL C]		< 5.00	< 5.00
CC(C)C[C@H](c1c(O)c(C=O)c(O)c(C=O)c1O)[C@@H]1CC[C@@](C)(O)[C@@H]2[C@@H]3[C@H](CC[C@]21C)C3(C)C		< 5.00	< 5.00
CC(C)C[C@H](c1c(O)c(C=O)c(O)c(C=O)c1O)[C@@]1(C)CC[C@@H]2[C@@H]1[C@H]1[C@@H](CC[C@@]2(C)O)C1(C)C [MACROCARPAL B]		< 5.00	< 5.00
CC(C)C[C@H](c1c(O)c(C=O)c(O)c(C=O)c1O)[C@@]1(C)CC[C@H]2C1=C[C@H](C(C)(C)O)CC[C@H]2C		< 5.00	< 5.00

More lines, main results first:

pIC50 [3]	Structure (SMILES)	pIC50 [1]	pIC50 [2]
5.25	CC(C)C[C@@H](c1c(O)c(C=O)c(O)c(C=O)c1O)[C@@]1(C)CC[C@@H]2[C@@H]1[C@H]1[C@@H](CC[C@]2(C)O)C1(C)C	< 5.00	< 5.00
5.52	CC(C)C[C@H](c1c(O)c(C=O)c(O)c(C=O)c1O)[C@@]1(C)CC=C2[C@H](C)CC[C@@H]3[C@H]([C@@H]21)C3(C)C	< 5.00	< 5.00
5.39	CO[C@]1(C)CC[C@@H]2[C@H]([C@H]3[C@H]1CC[C@]3(C)[C@@H](CC(C)C)c1c(O)c(C=O)c(O)c(C=O)c1O)C2(C)C	< 5.00	< 5.00
5.74	CC(C)C[C@@H](c1c(O)c(C=O)c(O)c(C=O)c1O)[C@@]1(C)CC=C2[C@H](C)CC[C@@H]3[C@H]([C@@H]21)C3(C)C	< 5.00	< 5.00
5.37	CC(C)CC(=O)c1c(O)c(C=O)c(O)c(C[C@@]2(C)CC[C@H]3C2=C[C@H](C(C)(C)O)CC[C@H]3C)c1O	< 5.00	< 5.00
5.54	C=C(C)[C@@H]1C=C2[C@@H](C)CC[C@@H]([C@@H](CC(C)C)c3c(O)c(C=O)c(O)c(C=O)c3O)[C@]2(C)CC1		
5.80	CC(C)C[C@@H](c1c(O)c(C=O)c(O)c(C=O)c1O)[C@@]1(C)CCC2=C1[C@H]1[C@@H](CC[C@H]2C)C1(C)C	< 5.00	< 5.00
5.37	CC(C)C[C@@H](c1c(O)c(C=O)c(O)c(C=O)c1O)[C@H]1CC[C@@H](C)[C@@]2(C)C1=CC[C@@H]1[C@H]2C1(C)C		
5.35	CC1=C2CC[C@](C)([C@@H](CC(C)C)c3c(O)c(C=O)c(O)c(C=O)c3O)[C@H]2[C@H]2[C@@H](CC1)C2(C)C	< 5.00	< 5.00
5.89	CC(C)C[C@H](c1c(O)c(C=O)c(O)c(C=O)c1O)[C@H]1CC[C@@H](C)[C@@]2(C)C1=CC[C@@H]1[C@H]2C1(C)C		

Source: ChEMBL document CHEMBL3853289, “Eucarobustols A-I, Conjugates of Sesquiterpenoids and Acylphloroglucinols from Eucalyptus robusta” (J Nat Prod, 2016)
